# HCV core dimer – inhibitors of HCV core protein dimerization, primary screen, biochemical, TR-FRET, high-throughput; TR-FRET GST/Flag-core106 dimerization, 1536-well; inhibition, % at 5 µM; 300,000 tested, 0.33% active;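 active = inhibition above the mean of all tested compounds plus 3 SD, set per screening campaign, cut at about 45% in these data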
#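 Test system: GST/Flag-tagged HCV core106 proteins; Medium: KF-containing HEPES buffer, pH 7.45, DTT, CHAPS, BSA; Times: compound-protein-antibody incubation 4 h at 22.5 °C; Detection: TR-FRET 671 and 617 nm emission; Benchmarks: wells lacking GST-core106 and wells with excess unlabelled core106.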
# HCV NS3 hel inh – inhibitors of HCV NS3 helicase, primary screen, biochemical, Cy5 molecular beacon fluorescence. Hepatitis C virus NS3 helicase. NS3 helicase DNA unwinding. inhibition, % at 10.9 µM. 290,000 tested, 0.56% active. AID 1800, 2009;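 active = inhibition above the mean of all tested compounds plus 3 SD, set per campaign, cut at about 35% in these data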;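 note: 0% = DMSO wells and 100% = thioflavine S control wells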
#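 Material: hepatitis C virus NS3 helicase domain fragment enzyme; measured by: Cy5 fluorescence, 0 and 60 min reads; control set: DMSO and thioflavine S; incubation: 60 min unwinding reaction at 25 °C after ATP addition; read-out basis: % inhibition from 60/0 min fluorescence ratio, DMSO 0%, thioflavine S 100%; repeats: singlicate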
# PABP1 MLLE inh – inhibitors of PABP1 MLLE–PAM2 peptide binding, primary screen, biochemical, fluorescence polarization, FITC-PAM2, GST-MLLE; inhibition, % at 20 µM; 360,000 tested, 0.36% active; AID 588489, 2011; in the data active = inhibition above about 35%, passing the limit was not always enough;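 note: plate controls were DMSO wells with GST-MLLE for no effect and wells lacking GST-MLLE protein for full effect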
# DNA FID counter-1 – compounds displacing fluorescent DNA intercalator, primary screen, artefact control for HCV NS3 helicase inhibitor project, biochemical, FID fluorescence. DNA fluorescent intercalator displacement. inhibition, % at 7.9 µM. 290,000 tested, 0.17% active; in the data active = inhibition above about 37%;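 note: 0% = vehicle and 100% = reference compound; higher means more ethidium bromide displaced from hairpin DNA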
# eIF4H inh – human eIF4H binding inhibitors, primary screen, translation initiation inhibitor project, biochemical, uHTS, fluorescence polarization; Eukaryotic translation initiation factor 4H (Homo sapiens), Q15056; eIF4H fluorescence polarization binding assay; inhibition, % at 35 µM; 290,000 tested, 0.94% active;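 note: calls also rest on retests at 20 µM and on dose response follow-up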
# PABP FP inh – PABP poly(A) RNA binding inhibitors, primary screen, biochemical, fluorescence polarization, uHTS; Polyadenylate-binding protein 1 (Homo sapiens), P11940; inhibition, % at 35 µM; 290,000 tested, 1% active;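 note: calls also rest on retests at 20 µM and on dose response follow-up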
# NS3 helicase cf – HCV NS3 helicase inhibitors, retest, confirmation, biochemical, Cy5 molecular beacon fluorescence, triplicate; AID 1943, 2009; inhibition, % at 10.9 µM; NS3 helicase DNA unwinding; 1,600 tested, 31% active; shares compounds with HCV NS3 hel inh;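 active = inhibition above the mean of all tested compounds plus 3 SD, cutoff set per campaign, cut at about 36% in these data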
# DNA FID counter-2 – compounds displacing fluorescent DNA intercalator, artefact control for HCV NS3 helicase inhibitor project, biochemical, FID fluorescence, triplicate. DNA fluorescent intercalator displacement. shares compounds with HCV NS3 hel inh. 1,600 tested, 4% active. inhibition, % at 7.9 µM; in the data active = inhibition above about 37%;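 note: 0% = vehicle and 100% = reference compound; higher means more displacement of ethidium bromide from the DNA hairpin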
# DNA FID DR – compounds displacing fluorescent intercalator from DNA, dose response, counter-screen for HCV NS3 helicase inhibitor project, biochemical, fluorescence | shares compounds with HCV NS3 hel inh | fluorescent intercalator displacement from DNA | IC50, µM | AID 2172, 2009 | 120 tested, under 10 active
# * marks the source's active call; other numbers are inactive results; i = inactive; ? = inconclusive; / = no result given; + = active, no number. Most compounds without a hit are left out; they make up all but 2% or so of the library. Unless noted, the rule behind the calls is not given here.
SMILES,HCV core dimer,HCV NS3 hel inh,PABP1 MLLE inh,DNA FID counter-1,eIF4H inh,PABP FP inh,NS3 helicase cf,DNA FID counter-2,others
COc1ccccc1N=Nc1ccc(O)c2ncccc12,-29.5,40.7*,15.4,-18.8,51.4,32.2,-18.9,2.8,
CCC(Cc1ccccc1)NC(=O)C1CC1 (centres undefined),/,40.5*,-9.2,-11.1,1.2,1.2,0.3,8.9,
O=C(N/C(=C\c1ccccc1)C(=O)N1CCOCC1)c1ccccc1Cl,-22.2,36.3*,5.0,-27.2,-6.1,9.1,-7.2,-8.5,
COC(=O)c1ccc(CN2CCN(CC(C)C)C(CCO)C2)cc1 (centres undefined),-3.2,38.3*,14.3,4.2,5.9,8.2,-15.9,0.0,
Nc1ccc(-c2nc3ncccc3o2)cc1,-5.1,4.5,-0.3,-0.5,-12.2,12.6,/,/,
Cc1cc(C(=O)CSc2nc3ccccc3c(=O)n2C)c(C)n1Cc1ccc2c(c1)OCO2,27.4,40.0*,-8.5,-0.2,19.9,16.7,2.0,-18.2,
COc1cc(/C=C2/SC(=S)NC2=O)ccc1OS(=O)(=O)c1ccc(C)cc1,23.1,52.9*,-1.0,-1.7,8.5,-6.9,58.8*,31.4,
Oc1ccc(/C=N/N=C(c2ccccc2)c2ccccc2)c(O)c1O,2.5,52.0*,6.4,-23.4,84.7*,+,-21.5,21.2,
C=CCn1c(SCC(=O)NCCCC)nc2scc(-c3ccco3)c2c1=O,1.6,50.1*,-4.2,-36.0,59.2,13.4,81.9*,-9.5,DNA FID DR=>79.4
NS(=O)(=O)c1ccc(CCNC(=O)c2cc3ccccc3s2)cc1,-17.1,50.8*,15.0,-22.7,2.8,3.5,-3.5,-6.0,
COc1cc(NS(=O)(=O)c2ccc(NC(=S)NC(=O)c3ccc(F)cc3)cc2)nc(OC)n1,-11.7,40.3*,18.6,-34.0,-1.8,12.0,27.4,-13.1,
O=C(O)CN1C(=O)/C(=C\c2cc(Br)ccc2OCc2ccc(Cl)cc2Cl)SC1=S,22.0,75.8*,12.3,35.3,88.5*,63.4*,85.6*,52.3*,
Cc1cccn2c(CNCC3OCCc4ccccc43)c(C(=O)N3CCCCC3)nc12 (centres undefined),-6.0,13.2,6.1,-2.2,6.6,-8.1,/,/,
Cc1ccc(S(=O)(=O)N2C[C@H]3n4c(=O)ccc(=O)n4C[C@H](OC(=O)NCC4CCCCC4)[C@@]3(O)C2)cc1,/,/,-4.5,/,/,/,/,/,
O=[N+]([O-])c1cc(Cc2ccccc2)cc(C=Nc2ccc(N3CCOCC3)cc2)c1O,-7.1,50.5*,6.2,3.0,23.3,10.8,55.1*,23.0,DNA FID DR=>79.4
CC1Sc2ccc(S(=O)(=O)CCC(=O)NC3CCCC(C)C3C)cc2NC1=O (centres undefined),-11.6,53.9*,-0.9,-46.1,-23.4,8.5,-13.1,-31.3,
Cc1c(NC(=O)C(C)OC(=O)c2c3c(nc4ccccc24)CCC3)c(=O)n(-c2ccccc2)n1C (centres undefined),13.9,39.0*,10.2,-23.6,50.2,-7.5,-24.8,-27.6,
C=C(C)C(=O)NC1=NN(c2ccccc2)C(=O)C1,26.7,15.4,15.3,-23.8,10.2,-1.5,/,/,
COc1ccnc(Oc2ccc(F)cc2)c1C(=O)N/C=N/OCc1ccc(F)cc1,-6.4,-5.9,-12.7,-10.8,4.3,-4.8,/,/,
COc1ccc(C2/C(=C(\O)c3ccc4c(c3)OCCO4)C(=O)C(=O)N2c2nc(C)c(C(C)=O)s2)cc1 (centres undefined),0.1,37.6*,6.4,-30.3,0.4,9.2,64.5*,-11.3,DNA FID DR=>79.4
CC(=O)OCC1=C(C(=O)O)N2C(=O)C(NC(=O)Cn3nc(C(F)F)c(Cl)c3C)C2SC1 (centres undefined),2.0,40.3*,21.5,-19.8,26.7,9.3,17.7,-9.2,
CCOC(=O)c1c(NC(=O)C2C3CCC(O3)C2C(=O)O)sc(C)c1-c1ccc(F)cc1 (centres undefined),7.9,54.6*,10.8,-45.0,6.5,2.3,60.6*,-12.3,
CN(C(=O)CSC(=O)c1ccccc1)c1ccccc1,-0.9,-0.7,15.3,-27.1,-11.4,-5.6,/,/,
Cc1ccccc1NS(=O)(=O)c1cc2c3c(c1)C(C)C(=O)N3CCC2 (centres undefined),1.7,10.1,9.2,-25.3,/,/,/,/,
NS(=O)(=O)c1ccc(N2C(=O)C(=O)/C(=C(/O)c3ccccc3)C2c2ccc(Cl)cc2)cc1 (centres undefined),4.4,40.8*,-11.8,-38.8,5.0,11.6,10.9,-11.3,
SMILES,HCV core dimer,HCV NS3 hel inh,PABP1 MLLE inh,DNA FID counter-1,eIF4H inh,PABP FP inh,NS3 helicase cf,DNA FID counter-2,others
CCCN(CC(=O)Nc1ccccc1OC)C(=O)Cc1ccc2c(c1)CCC2,/,/,24.7,/,/,/,/,/,
CCOC(=O)N1CCC(NC(=O)C2CCCN(S(=O)(=O)c3ccc4c(c3)oc(=O)n4C)C2)CC1 (centres undefined),-2.2,-3.4,4.0,-1.0,-3.4,4.6,/,/,
CCCCCCNC(=O)O[C@H]1Cn2c(=O)ccc(=O)n2[C@@H]2CN(S(=O)(=O)c3ccc(C)cc3)C[C@]12O,/,/,-0.1,/,/,/,/,/,
O=C1NCCSC1c1ccccc1 (centres undefined),3.0,/,-6.8,/,/,/,/,/,
Cc1ccc2cc3c(=O)n(C)cc(C=O)c3nc2c1,/,/,-3.6,/,/,/,/,/,
CCOC(=O)c1c(C)oc(=O)c(CC)c1O,/,/,-2.1,/,/,/,/,/,
O=C1CCCCN1CCCC(=O)N1CCCC(Nc2ccc(F)c(F)c2)C1 (centres undefined),4.8,5.6,0.9,-14.8,10.4,-1.5,/,/,
Cc1cc(=O)n2c(c1C#N)SC1CCCCC12O (centres undefined),6.7,55.1*,17.0,-0.3,-4.4,0.2,-11.7,-0.1,
CCOc1ccc(OCCC(=O)N(CCOC)c2c(N)n(Cc3ccccc3)c(=O)[nH]c2=O)cc1,/,/,1.0,/,/,/,/,/,
CCN(CC)c1ccc(N=Cc2c(C)[nH]c3ccccc23)cc1,-14.7,38.3*,-15.4,2.8,8.8,2.5,27.7,38.9*,
Cn1cnnc1SCC(=O)Nc1cc(S(=O)(=O)N2CCCCC2)ccc1Cl,-4.4,-6.6,12.6,-14.9,-5.2,2.8,/,/,
CCc1ccc(/C=C/C(=O)c2cc(Br)ccc(=O)c2O)cc1,19.1,16.0,-32.4,-21.5,68.5,39.6,/,/,
NS(=O)(=O)c1ccc(CCNC(=O)c2ccc(Cl)s2)cc1,-0.3,8.7,9.2,-7.1,-1.9,-6.9,/,/,
